Source: PubChem BioAssay (several laboratories)
ROMK primary – modulators of human ROMK potassium channel | P48048 | Tet-inducible ROMK, thallium flux fluorescence; actives lie on both sides | AID 1918 | B-score at 10 µM | 2% of 130,000 active;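 active = signal ratio slope over the read window, or its plate-corrected B-score, at least 3 SD from the plate mean, either direction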;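 note: B-score of the F/F0 ratio slope over 7 to 12 s after thallium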
PKD1 kinase inh – PKD1 (human) kinase inhibition; inhibition, % (concentration not given with the values); 0.056% of 200,000 active; Q15139; PKD1 kinase fluorescence polarization assay; in the data active = inhibition above about 50%
m-calpain inh – calpain II (pig) inhibition; purified calpain II, fluorogenic peptide substrate, 30 min; inhibition, % at 16 µM; 0.37% of 220,000 active;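 active = inhibition above about 50%, limit read from the data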
Arbovirus anti – blocks arbovirus infection. arbovirus infection cell-based antiviral screen. inhibition, % at 10 µM. 0.37% of 200,000 active. AID 1251; in the data active = inhibition above about 30%
Cl transport mod – KCC2 (human) Cl- transport modulation; Q9H2X9; KCC2 cells, thallium flux FluoZin-2 fluorescence; B-score of Tl+ flux slope (higher = more flux/activation; lower = inhibition) at 10 µM; 2.2% of 190,000 active; AID 1456;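 active = thallium flux slope and its plate-corrected score both differing from the plate sample mean at a set confidence after two filtering rounds, in either direction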;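 note: slope of fluorescence scaled to starting intensity during 10 to 20 s after thallium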
Target sequence (Q9H2X9 whole entry, looked up): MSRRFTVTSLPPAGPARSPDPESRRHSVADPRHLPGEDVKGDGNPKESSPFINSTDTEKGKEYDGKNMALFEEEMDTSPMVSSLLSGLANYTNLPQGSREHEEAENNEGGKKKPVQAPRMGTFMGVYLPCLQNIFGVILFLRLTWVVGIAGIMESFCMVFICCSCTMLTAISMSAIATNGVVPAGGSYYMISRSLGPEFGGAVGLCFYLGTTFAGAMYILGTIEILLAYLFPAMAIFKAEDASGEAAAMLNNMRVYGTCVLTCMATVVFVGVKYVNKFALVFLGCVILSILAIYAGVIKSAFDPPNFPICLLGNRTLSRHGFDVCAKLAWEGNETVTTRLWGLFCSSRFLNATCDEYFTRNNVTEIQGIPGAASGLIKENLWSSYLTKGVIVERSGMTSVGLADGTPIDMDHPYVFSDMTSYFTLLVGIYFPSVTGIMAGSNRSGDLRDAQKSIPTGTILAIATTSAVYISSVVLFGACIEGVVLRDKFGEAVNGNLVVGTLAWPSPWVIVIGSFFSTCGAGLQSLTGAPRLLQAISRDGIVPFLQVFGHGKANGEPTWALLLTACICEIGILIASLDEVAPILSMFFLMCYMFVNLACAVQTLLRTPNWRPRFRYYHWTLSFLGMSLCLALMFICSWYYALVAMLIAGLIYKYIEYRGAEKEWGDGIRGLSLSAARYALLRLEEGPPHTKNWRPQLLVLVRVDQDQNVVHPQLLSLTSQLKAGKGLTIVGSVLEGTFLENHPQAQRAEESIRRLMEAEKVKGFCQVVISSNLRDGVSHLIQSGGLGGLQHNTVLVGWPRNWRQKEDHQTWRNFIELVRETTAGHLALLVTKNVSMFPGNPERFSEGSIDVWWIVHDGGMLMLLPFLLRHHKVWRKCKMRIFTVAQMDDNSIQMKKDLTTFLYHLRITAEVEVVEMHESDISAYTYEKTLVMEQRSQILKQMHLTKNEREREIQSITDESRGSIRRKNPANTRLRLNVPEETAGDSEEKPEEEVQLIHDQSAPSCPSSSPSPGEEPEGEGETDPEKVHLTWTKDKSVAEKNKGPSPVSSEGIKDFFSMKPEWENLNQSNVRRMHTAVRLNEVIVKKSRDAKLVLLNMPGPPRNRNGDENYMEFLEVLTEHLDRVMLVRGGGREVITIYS
MDM2 E3 inh – blocks human Mdm2 ubiquitin ligase activity. 0.11% of 210,000 active. signal enhancement, % at 5 µM. cell-based MDM2 ubiquitination luciferase reporter, 2 h; 0 = plate control, 100 = twice control, blank-subtracted. Q00987;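 active = signal enhancement of 30% or more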;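 note: luminescence tracks abundance of the self-degrading MDM2-luciferase fusion protein; higher signal means inhibition of MDM2 E3 ligase activity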
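Assay system: stable mammalian line carrying autodegrading MDM2–luciferase fusion reporter; Input: 2000 cells in each well; Compound dosing: single-point 5 µM; Schedule: 2 h compound exposure at 37 °C; Signal: SteadyLite luciferase luminescence after 15 min room-temperature reagent incubation; Evaluation: % luminescence enhancement versus blank-corrected plate control mean; Benchmarks: plate controls and plate blanks.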
KCC2 secondary – confirmation of human KCC2 transport modulators; HEK293-KCC2, thallium flux, FluoZin2 fluorescence; stronger effect = higher value; 15% of 3,700 active; normalised thallium flux (F/F0 slope) at 10 µM; shares compounds with Cl transport mod;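 active = thallium flux slope above the same plate's solvent-only control mean plus 3 SD; inconclusive = the two replicate wells disagree; inactive = no significant difference from solvent-only control wells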
KCC2 bumet counter – thallium flux persisting under bumetanide in KCC2 cells, counter-screen secondary assay; shares compounds with Cl transport mod; HEK293-KCC2 + bumetanide/ouabain, thallium flux FluoZin2; stronger effect = higher value; normalized thallium flux at 10 µM; 49% of 3,700 active;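 active = thallium entry rate above the same plate's blocked-transporter control wells by more than 3 SD; inconclusive = the two repeat wells disagree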;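 note: raw slope of fluorescence over initial fluorescence between 10 and 20 s after thallium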
KCC2 sec2 – confirmation of human KCC2 transport modulators | shares compounds with Cl transport mod | HEK293-KCC2, thallium flux FluoZin2 fluorescence; actives lie on both sides; F/F0 rise rate, 10–20 s post-thallium | normalized thallium flux at 10 µM | 23% of 3,700 active;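 active = thallium flux slope more than 3 SD above or below the plate's solvent-only control mean, mostly below; inconclusive = the two repeat wells disagreed; inactive = no significant shift from solvent-only controls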
HEK293 Tl flux – parental HEK flux effect, counter-screen. shares compounds with Cl transport mod. HEK293 parental cells, thallium flux FluoZin2, ouabain; baseline-ratio fluorescence slope, 10–20 s after thallium. thallium flux rate (normalised fluorescence) at 10 µM. 46% of 3,700 active;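 active = thallium flux rate significantly above the same plate's solvent-only control wells, beyond their mean plus 3 SD; inconclusive = the two replicate wells gave conflicting results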
KCC2 retest ouab – confirmation of human KCC2 modulators with ouabain. shares compounds with Cl transport mod. HEK293-KCC2, thallium flux FluoZin2 fluorescence; bidirectional: low = inhibitor, high = activator. raw Tl+ flux slope (below DMSO = inhibition, above = activation) at 10 µM. 48% of 3,700 active. AID 1717;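 active = thallium flux slope beyond 3 SD from same-plate DMSO control mean in most replicates, usually higher, sometimes lower; inconclusive = repeat tests gave conflicting results; inactive = no significant difference from controls in most replicates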;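 note: slope of initial-normalized fluorescence between seconds 10 and 20 after thallium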
HEK counter2 – acts in parental HEK cells, second KCC2 counter-screen. shares compounds with Cl transport mod. 33% of 3,700 active. HEK293 parental, thallium flux FluoZin-2 fluorescence slope. thallium flux slope at 10 µM;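 active = thallium flux slope above the same plate's solvent-control mean plus 3 SD in both duplicate wells; inconclusive = duplicate wells that disagreed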;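 note: run without ouabain in cells lacking the KCC2 cotransporter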
A number is an active result. Sampled rows, rich in hits. Any-hit rate of the full collection: about 3.7%.

Screening COc1ccc(Cn2c(=O)c3[nH]cnc3n(-c3ccc(C)cc3)c2=O)cc1 returned ROMK primary inactive, m-calpain inh inactive, Cl transport mod inactive and MDM2 E3 inh inactive.
Screening Cc1cc2cc3c(cc2nc1SCc1ccc(C(=O)O)cc1)OCCO3 returned PKD1 kinase inh inactive, m-calpain inh inactive, Arbovirus anti inactive, Cl transport mod -4.2, MDM2 E3 inh inactive, KCC2 secondary inactive, KCC2 bumet counter 0.098, KCC2 sec2 inconclusive, HEK293 Tl flux 0.036, KCC2 retest ouab 0.035 and HEK counter2 0.014.
For CCOC(=O)c1ccc(C(=O)OCC)c(NC(=S)Nc2ccc([N+](=O)[O-])cc2OC)c1 the results were PKD1 kinase inh inactive, m-calpain inh inactive, Arbovirus anti inactive, Cl transport mod 10.1, MDM2 E3 inh inactive, KCC2 secondary 0.0134, KCC2 bumet counter 0.0312, KCC2 sec2 inactive, HEK293 Tl flux 0.0241, KCC2 retest ouab 0.0329 and HEK counter2 0.0138.
CCOC(=O)C1CCCN(Cc2c(C(=O)N3CCCCC3)nc3c(C)cccn23)C1 (stereo unspecified) was read as ROMK primary inactive, PKD1 kinase inh inactive, m-calpain inh inactive, Arbovirus anti inactive and MDM2 E3 inh inactive.
For COCCn1c(=S)[nH]c2ccccc21 the results were ROMK primary inactive, PKD1 kinase inh inactive, m-calpain inh inactive, Arbovirus anti inactive, Cl transport mod inactive and MDM2 E3 inh inactive.
`O=C(CCS(=O)(=O)c1ccccc1)Nc1nccs1` gave PKD1 kinase inh inactive, m-calpain inh inactive, Arbovirus anti inactive, Cl transport mod inactive and MDM2 E3 inh inactive.
Screening COc1ccccc1-n1cnnc1SCC(=O)NCC1CCCO1 (stereo unspecified) returned ROMK primary inactive, PKD1 kinase inh inactive, m-calpain inh inactive, Arbovirus anti inactive, Cl transport mod inactive and MDM2 E3 inh inactive.
For COc1ccccc1-c1nc(C#N)c(N2CCC(Cc3ccccc3)CC2)o1 the results were ROMK primary inactive, PKD1 kinase inh inactive, m-calpain inh inactive, Arbovirus anti inactive, MDM2 E3 inh inactive, KCC2 secondary inactive, KCC2 bumet counter inactive, KCC2 sec2 inconclusive, HEK293 Tl flux inactive, KCC2 retest ouab 0.019 and HEK counter2 inactive.
For O=C(CN(CCc1ccccc1)C(=O)Cn1nnc(-c2cccs2)n1)NCc1ccco1 the results were PKD1 kinase inh inactive, m-calpain inh inactive, Arbovirus anti inactive, Cl transport mod -4.08, MDM2 E3 inh inactive, KCC2 secondary inactive, KCC2 bumet counter inactive, KCC2 sec2 0.0238, HEK293 Tl flux inactive, KCC2 retest ouab inconclusive and HEK counter2 inactive.
`O=C(CCn1ccnc1)Nc1ccc2ccccc2c1` gave ROMK primary inactive, PKD1 kinase inh inactive, m-calpain inh inactive, Arbovirus anti inactive, Cl transport mod inactive and MDM2 E3 inh inactive.
For Cc1ccc(CNC(=O)/C=C/c2ccc(S(=O)(=O)N3CCOCC3)cc2)cc1 the results were ROMK primary inactive, PKD1 kinase inh inactive, m-calpain inh inactive, Arbovirus anti inactive, Cl transport mod inactive and MDM2 E3 inh inactive.
`Cc1ccc(C(=O)N/N=C/c2ccc([N+](=O)[O-])s2)cc1` gave PKD1 kinase inh inactive, m-calpain inh inactive, Arbovirus anti inactive, Cl transport mod 6.6, MDM2 E3 inh inactive, KCC2 secondary inactive, KCC2 bumet counter 0.015, KCC2 sec2 inactive, HEK293 Tl flux 0.016, KCC2 retest ouab inconclusive and HEK counter2 inconclusive.
For CCN(CC)c1ccc(NC(=S)NC(=O)c2cccs2)cc1 the results were ROMK primary inactive, PKD1 kinase inh inactive, m-calpain inh inactive, Arbovirus anti inactive, Cl transport mod 21, MDM2 E3 inh inactive, KCC2 secondary 0.016, KCC2 bumet counter 0.079, KCC2 sec2 inactive, HEK293 Tl flux 0.084, KCC2 retest ouab 0.051 and HEK counter2 0.02.
CCOc1ccc(N2CC(C(=O)Nc3c(C)n(C)n(-c4ccccc4)c3=O)CC2=O)cc1 (stereo unspecified) was read as ROMK primary inactive, PKD1 kinase inh inactive, m-calpain inh inactive, Arbovirus anti inactive, Cl transport mod -4.98, MDM2 E3 inh inactive, KCC2 secondary inactive, KCC2 bumet counter inactive, KCC2 sec2 inactive, HEK293 Tl flux inactive, KCC2 retest ouab inactive and HEK counter2 inactive.
Screening O=C(CNC(=O)/C(=C\c1ccc(Br)cc1)NC(=O)c1ccccc1)OCc1ccccc1 returned PKD1 kinase inh inactive, m-calpain inh inactive, Arbovirus anti inactive, Cl transport mod -6.1, MDM2 E3 inh inactive, KCC2 secondary inactive, KCC2 bumet counter inactive, KCC2 sec2 0.021, HEK293 Tl flux inactive, KCC2 retest ouab 0.012 and HEK counter2 inactive.
Screening COc1ccccc1CN1CCNC(=O)C1CC(=O)NCc1c(C)n[nH]c1C (stereo unspecified) returned PKD1 kinase inh inactive, m-calpain inh inactive, Arbovirus anti inactive, Cl transport mod inactive and MDM2 E3 inh inactive.
Screening O=C(NC(=S)Nc1nc(-c2ccc(Br)cc2)cs1)c1ccco1 returned ROMK primary inactive, PKD1 kinase inh inactive, m-calpain inh inactive, Arbovirus anti inactive, Cl transport mod 5.5, MDM2 E3 inh inactive, KCC2 secondary inactive, KCC2 bumet counter 0.0078, KCC2 sec2 inactive, HEK293 Tl flux 0.011, KCC2 retest ouab inactive and HEK counter2 0.011.
`Nc1nonc1-c1nc2ccccc2n1CC(=O)Nc1ccccc1` gave m-calpain inh inactive and Cl transport mod inactive.
